pIC50: −log10 of the molar value. Active and inactive are the calls of the source. The calls are words filed in the database; no cut-off is given here.
Columns and labels:
[1] = test system: 20S proteasome (Oryctolagus cuniculus); test: Inhibition of chymotrypsin like activity of 20S proteasome at 50 uM
[2] = Inhibition of chymotrypsin like activity of 20S proteasome; parameters: species or system Homo sapiens
Procedure, shortened: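 Purified rabbit 20S proteasome (35 ng) incubated with the fluorogenic substrate Suc-Leu-Leu-Val-Tyr-AMC (40 μM), with or without compound. Chymotrypsin-like activity was read as substrate hydrolysis.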

Raji [3] = test: Increase in ubiquitinated protein bax level in leukemia Raji B cells after 4 hrs; assay type: functional; conditions: for Activity: Homo sapiens, TDE = time-dependent effect
Procedure, shortened: (§1)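 Raji B cells (RPMI, 10% FBS, 37 °C, 5% CO2) exposed to DMSO solvent or 25 μM compound for 4 or 24 h. Whole cell extracts immunoblotted with antibodies to IκB-α, p27, Bax and ubiquitin, with actin as loading control, and quantified by densitometry.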

Raji [4] = test: Increase in ubiquitinated protein IkBalpha level in leukemia Raji B cells after 4 hrs; assay type: functional; conditions: for Activity: Homo sapiens
Procedure, shortened: as §1

Raji [5] = test: Increase in ubiquitinated protein p27 level in leukemia Raji B cells after 4 hrs; assay type: functional; conditions: for Activity: Homo sapiens, TDE = time-dependent effect
Procedure, shortened: as §1

Raji [6] = test: Induction of cell death in leukemia Raji B cells at 25 uM after 24 hrs; assay type: functional, Homo sapiens
Procedure, shortened: (§2)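 Raji B leukaemia cells grown in RPMI with 10% FBS, penicillin and streptomycin at 37 °C under 5% CO2. Treated with 25 μM compound or DMSO solvent for 24 h. Death scored by trypan blue dye exclusion: blue cells and cells with apoptotic morphology (shrinking, blebbing) on phase-contrast microscopy counted as dead.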

Raji [7] = test: Inhibition of chymotrypsin like activity of 20S proteasome in leukemia Raji B cells at 25 uM after 24 hrs; assay type: cell-based; conditions: Homo sapiens
Procedure, shortened: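 Raji B cells dosed at 25 μM for 4 or 24 h, then harvested and lysed. Whole cell extract (10 μg) incubated with Suc-Leu-Leu-Val-Tyr-AMC (40 μM) in 50 mM Tris-HCl pH 8 at 37 °C for 2.5 h. Released AMC read at ex 380/em 460 nm.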

Raji [8] = test: Inhibition of chymotrypsin like activity of 20S proteasome in leukemia Raji B cells at 25 uM after 4 hrs; assay type: cell-based; conditions: Homo sapiens
Procedure, shortened: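 Raji B cells treated with 25 μM compound for 4 h, then harvested and lysed. Whole-cell extract (10 μg) incubated with 40 μM Suc-Leu-Leu-Val-Tyr-AMC in 50 mM Tris-HCl pH 8 at 37 °C for 2.5 h. Free AMC read by fluorescence at 380 nm excitation and 460 nm emission.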

Raji [9] = test: Increase in cell death in leukemia Raji B cells at 25 um after 24 hrs; assay type: functional, Homo sapiens
Procedure, shortened: as §2

Raji [10] = test: Increase in ubiquitinated protein bax level in leukemia Raji B cells after 24 hrs; assay type: functional, cell-based; conditions: Homo sapiens
Procedure, shortened: as §1

Raji [11] = test: Increase in ubiquitinated protein IkBalpha level in leukemia Raji B cells after 24 hrs; assay type: functional, cell-based; conditions: Homo sapiens
Procedure, shortened: as §1

Raji [12] = test: Induction of apoptosis in leukemia Raji B cells assessed as PARP1 ceavage after 24 hrs; assay type: functional, cell-based; conditions: Homo sapiens
Procedure, shortened: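 Raji B cells were treated with DMSO or 25 μM compound for 4 or 24 h. Whole cell extracts were immunoblotted with a polyclonal anti-PARP antibody to detect apoptosis-specific PARP cleavage, with densitometric quantification.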

Raji [13] = test: Increase in ubiquitinated protein p27 level in leukemia Raji B cells after 24 hrs; assay type: functional, cell-based; conditions: Homo sapiens
Procedure, shortened: as §1

Raji [14] = test: Effect on apoptosis in leukemia Raji B cells assessed as increase in caspase 3 activation after 24 hrs; assay type: functional, Homo sapiens
Procedure, shortened: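 Raji B cells (RPMI, 10% FBS, 37 °C, 5% CO2) given 25 μM compound for 4 or 24 h, then harvested and lysed. Lysates incubated with Ac-DEVD-AMC (40 μM) for 2.5 h; caspase-3 activity read from fluorogenic substrate cleavage.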

`CC(=O)Oc1cc(OC(C)=O)c2c(c1)O[C@H](c1cc(OC(C)=O)c(OC(C)=O)c(OC(C)=O)c1)[C@H](OC(=O)c1cc(OC(C)=O)c(OC(C)=O)c(OC(C)=O)c1)C2` gave an inhibition [1] of less than 20%.
In the case of `CC(C)(C)OC(=O)Nc1ccc(C(=O)O[C@@H]2Cc3c(O)cc(O)cc3O[C@@H]2c2cc(O)c(O)c(O)c2)cc1`, the pIC50 [2] was 5.41, the Activity (Raji [3]) was “tde” and the Activity (Raji [4]; TDE = time-dependent effect) was “tde”. The Activity (Raji [5]) was “tde” and the Activity (Raji [6]) was 10%.
With `O=C(O[C@@H]1Cc2c(O)cc(O)cc2O[C@@H]1c1cc(O)c(O)c(O)c1)c1cc(O)c(O)c(O)c1` [EPIGALOCATECHIN GALLATE] the pIC50 [2] was 6.70, the inhibition (Raji [7]) was 10% and the inhibition (Raji [8]) was 4%.
For `Nc1ccc(C(=O)O[C@@H]2Cc3c(O)cc(O)cc3O[C@@H]2c2cc(O)c(O)c(O)c2)cc1`, the pIC50 [2] was 6.08, the Activity (Raji [3]) was “tde” and the Activity (Raji [4]; TDE = time-dependent effect) was “tde”. For the same molecule, the Activity (Raji [5]) was “tde” and the Activity (Raji [6]) was 10%.
`CC(=O)Oc1cc(OC(C)=O)c2c(c1)O[C@H](c1cc(OC(C)=O)c(OC(C)=O)c(OC(C)=O)c1)[C@H](OC(=O)c1ccc(NC(=O)OC(C)(C)C)cc1)C2` gave a Fold change (Raji [3]) of 3.5, an inhibition (Raji [7]) of 65% and a Fold change (Raji [9]) of 5. For the same molecule, the Fold change (Raji [4]) was 1.4, the inhibition [1] was less than 20% and the Activity (Raji [10]) was “Active”. For the same molecule, the Activity (Raji [11]) was “Active”, the Fold change (Raji [5]) was 2.1 and the Activity (Raji [12]) was “Active”. For the same molecule, the Activity (Raji [13]) was “Active” and the Fold change (Raji [14]) was 5.5.
With `CC(=O)Oc1cc(OC(C)=O)c2c(c1)O[C@H](c1cc(OC(C)=O)c(OC(C)=O)c(OC(C)=O)c1)[C@H](OC(=O)c1ccc(N)cc1)C2` the Fold change (Raji [3]) was 3.3, the inhibition (Raji [7]) was 39% and the Fold change (Raji [9]) was 3.5. For the same molecule, the Activity (Raji [4]) was “inactive”, the inhibition [1] was less than 20% and the Activity (Raji [10]) was “Active”. For the same molecule, the Activity (Raji [11]) was “Active”, the Fold change (Raji [5]) was 2 and the Activity (Raji [12]) was “Active”. For the same molecule, the Activity (Raji [13]) was “Active” and the Fold change (Raji [14]) was 4.7.

Reference: ChEMBL document CHEMBL1149605, “A para-amino substituent on the D-ring of green tea polyphenol epigallocatechin-3-gallate as a novel proteasome inhibitor and cancer cell apoptosis inducer” (Bioorg Med Chem, 2007)
